95 compounds from ChEMBL document CHEMBL4513216, “Probing the Open Global Health Chemical Diversity Library for Multistage-Active Starting Points for Next-Generation Antimalarials” (ACS Infect Dis, 2020) can be followed below.

This data set in a line: Toxicity liver stage against HepG2, at 10uM. In kind it is cell-based. Also on record: test concentration 10 uM, cell line HepG2-A16-CD81EGFP. To be noted: human, HepG2-A16-CD81EGFP cells; read-out: INHIBITION
The procedure, abridged:
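Uninfected HepG2-A16-CD81EGFP cells, 3 × 10^3 per well, 1536-well, plated on prespotted compound at 10 μM final, parasite-free screening media added to match infected plates; puromycin 10 μM positive, DMSO 0.5% negative; run in parallel with 48 h PbLuc assay at 37 °C, 5% CO2; viability by CellTiter-Glo luminescence, normalized to controls.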
As to `Cc1cc2cc(Nc3c(C#N)c(=O)n(C)c(=O)n3C)ccc2[nH]1`, the cytotoxicity at 10 µM is 1.11%.
The figure for `O=C1N[C@@H]2CCN(C(=O)N3CCOCC3)[C@@H]2C(=O)N1Cc1ccccc1` is -3.36%.
The figure for `CC(c1ccncc1)N(CCN(C)C)C(=O)Nc1ccc(Cl)c(Cl)c1` (stereo not given) is 7.41%; for `Cc1nn2cnnc2c(C)c1CCC(=O)Nc1nnc(C2CC2)s1` it is -2.89%.
The result for `CCc1cnc2c(c1Nc1cccc(OC)c1)c(=O)n(C)c(=O)n2C` reads 12.6%; that for `Cc1nc(N2CCCC2)nc2c1CN(C(=O)c1ccco1)CC2`, 5.29%; that for `CN(C)C(=O)c1nc2c(n1C)CCN(Cc1ccccc1)C2`, 7.83%.
On to `Cc1noc([C@H]2COC[C@H]3CN(C(=O)Cc4ccsc4)C[C@H]32)n1`, for which the cytotoxicity at 10 µM is -3.26%.
On to `COc1cccc2c1ccn2CCNC(=O)C(C)C`, for which the cytotoxicity at 10 µM came to 5.66%.
The figure for `COCC1CC2(CCN(C(=O)c3cccn3C)CC2)CN1C(C)C` (stereo not given) is -14.2%; for `Cc1cc(C(=O)NCC2COCc3c(C)nnn3C2)no1` (stereo not given) it is -7.32%; for `O=C1CCC(c2nc(C3CCN(C(=O)Cc4cccs4)CC3)no2)N1` (stereo not given) it is -2.83%.
The result for `Cc1ncsc1C(=O)N1CCC(O)(Cn2c(C)cc3ccncc32)CC1` reads 9.59%.
For `COc1ccc2c(c1)NC(C1CCN(C(=O)C3CC3)CC1)NS2(=O)=O` (stereo not given), the cytotoxicity at 10 µM was 0.0454%.
The result for `CCCC(=O)N1CCC(Cc2ccccc2-c2ccccc2)(C(N)=O)C1` (stereo not given) reads -23.6%; that for `CC(=O)c1ccc(-c2cc(C(F)(F)F)cc(N(C)C)n2)cc1`, 4.02%.
The figure for `CC(NC(N)=O)C(=O)NCc1ccc(Br)c(F)c1` (stereo not given) is 7.97%.
The result for `c1csc(-c2noc(C3CCCOC3)n2)c1` (stereo not given) reads 7.39%; that for `CCC(C)(CC(=O)OC)NCc1noc(C)n1` (stereo not given), -4.39%; that for `CSc1cc(CNC(=O)CCOc2ccccc2C)ccn1`, 6.72%.
Take `CCC(C)NC(=O)Nc1cccc(OC)c1` (stereo not given): the cytotoxicity at 10 µM came to 0.554%.
The result for `O=C(Nc1cnn(Cc2ccc(Cl)cc2)c1)N1CCCC1CO` (stereo not given) reads -1.13%; that for `COCC(=O)N1CCN(c2ccc(C(=O)OC)cc2)CC1C` (stereo not given), -14.2%; that for `CCC(CC)NC(=O)c1cncc(Br)c1`, -0.211%.
Regarding `CC(C(=O)NS(=O)(=O)Cc1cc(-c2ccccc2)no1)C1CC1` (stereo not given), the cytotoxicity at 10 µM is -2.72%.
Regarding `O=C(Nc1ccc(CN2CCOCC2)cc1)c1nccn2ccnc12`, the cytotoxicity at 10 µM is -8.3%.
The result for `CC(C)=CCS(=O)(=O)Cc1ccn(-c2cccc(F)c2)n1` reads 6.37%; that for `CS(=O)(=O)NC1CCN(C(=O)c2ccc(Br)o2)C1` (stereo not given), -7.03%; that for `COC(=O)c1cc(OC)c(OC)cc1NCc1c(C)noc1C`, 4%.
The figure for `CS(=O)(=O)NCC1CCCN(C(=O)Nc2cccc3ccccc23)C1` (stereo not given) is -139%; for `O=C(CS(=O)(=O)C1CCCC1)NC(c1ccc(F)cc1)C1CC1` (stereo not given) it is -159%.
The figure for `Cc1cc(NC(=O)CNC(C)(C)c2ccc3c(c2)OCO3)on1` is 7.51%; for `CCc1ncc2c(n1)CN(CC(O)COc1ccc(C#N)cc1)CC2` (stereo not given) it is -7.65%.
As to `CN1CCCN(c2nc(C3CC3)ns2)CC1`, the cytotoxicity at 10 µM was -3.23%.
The result for `c1ccc(OCCNC2CCN(c3ncccn3)CC2)cc1` reads 1.85%; that for `CCC1CN(c2cnn(C)c(=O)c2Br)CCO1` (stereo not given), -5.09%; that for `O=C(Cc1csc(N2CCNC2=O)n1)NCC1(c2ccccc2)CC1`, -123%.
With `CCOc1ccc(NC2CCN(C)C2=O)cn1` (stereo not given), the cytotoxicity at 10 µM is -3.7%.
The figure for `CC(C)(CNc1cn[nH]c(=O)c1Cl)c1ccc2c(c1)OCO2` is 6.67%; for `Cc1nnc(CN(Cc2ccccc2Br)C2CC2)o1` it is 5.2%.
The figure for `COc1c(NC(=O)C(C)CCOc2ccccc2)c(C)nn1C` (stereo not given) is 8.96%; for `Cn1cnc2cc(C(=O)NS(=O)(=O)c3ccccc3Cl)ccc21` it is -7.43%; for `Cc1ccc(CC(=O)N2CCN(C(C)c3ccccc3F)CC2)cn1` (stereo not given) it is -9.75%.
With `COc1ccc(F)cc1C(C)NC(=O)Nc1nnc(C)s1` (stereo not given), the cytotoxicity at 10 µM was -1.01%.
Regarding `COc1ccc(-c2nnc(SCC(=O)NCC(C)C)[nH]2)c(OC)c1`, the cytotoxicity at 10 µM was -6.73%.
For `CCc1nnc2n1CCN(C(=O)c1ccc3nc(C)c(C)nc3c1)C2`, the cytotoxicity at 10 µM was -10.9%.
The figure for `Cc1ccoc1C(=O)N1C[C@H](OCC2CC2)[C@H]2OCCC[C@H]21` is 2.89%; for `CCCSc1ccccc1NC(=O)N1CCC(N2CCSCC2)CC1` it is -4.73%; for `CCCc1n[nH]c(=O)n1Cc1ccc(OC)cc1` it is -130%.
On to `CCN(CC1CCCN(CCc2cccc(OC)c2)C1)C(=O)CSC` (stereo not given), for which the cytotoxicity at 10 µM turned out to be 8.76%.
The figure for `O=C(C1CCOCC1)N1CC[C@@](O)(c2ccccc2)[C@H]2CCCC[C@@H]21` is -8.35%.
The result for `COCCN1CCC(CN(Cc2ccncc2)C2CCCCC2)CC1` reads -2.91%.
In the case of `CCCOCCN1CCc2[nH]c(-c3ccc(OC)cc3)nc2C1`, the cytotoxicity at 10 µM was -113%.
As to `CN1CCN(C[C@H]2CC[C@@H](Cc3ccc4c(c3)OCO4)O2)CC1`, the cytotoxicity at 10 µM was -5.13%.
The figure for `COCCN(Cc1sccc1C)C(=O)COc1cccnc1` is -138%; for `COC[C@]1(O)CCN(c2cc(OC)ncn2)CC1(C)C` it is 5.66%; for `Cc1nn2c(N3CCCC(C(N)=O)C3)cc(-c3ccccc3)nc2c1C` (stereo not given) it is -4.45%.
The figure for `CC(NC(=O)COc1ccc(Cl)cc1Cl)c1nncn1C(C)C` (stereo not given) is 1.67%.
The figure for `CN(C)C(C(=O)N1CCCN(C(=O)C2CCC2)CC1)c1ccccc1F` (stereo not given) is -2.11%; for `c1cc(-c2ccc(CN3CCCC4(CCNC4)C3)s2)[nH]n1` (stereo not given) it is -152%; for `Nc1cc(C(=O)N2CCC3(CC2)Nc2ccccc2NC3=O)ccn1` it is 6.13%.
Take `O=S(=O)(c1ccc(-c2cnco2)cc1)N1CCCC(O)(CO)CC1` (stereo not given): the cytotoxicity at 10 µM worked out at 1.72%.
The figure for `CC(=O)N1CCc2[nH]cnc2C12CCN(CC1CCOC1)CC2` (stereo not given) is -8.46%.
The result for `COCCn1ccnc1C1CCCN(C(=O)c2cccnc2SC)C1` (stereo not given) reads -14.2%; that for `CC(C)(O)CCc1cccc(C(=O)N[C@@H](CO)C(N)=O)c1`, 4.76%; that for `CCOc1ccccc1-n1c(C2CC(=O)N(C)C2)n[nH]c1=O` (stereo not given), 2.48%.
The result for `COc1cccc(-c2noc(-c3ccc(NCC4CC4)nc3)n2)c1OC` reads 6.65%; that for `Cc1ncccc1OCC(=O)N1CCN[C@H]2CS(=O)(=O)C[C@H]21`, 13.1%.
Consider `CC(C)N1CCCC2(CCN(C(=O)CCCn3cncn3)C2)C1=O` (stereo not given), for which the cytotoxicity at 10 µM was -11.1%.
Turning to `CC(C)Cc1cc(NC(=O)c2cc(Cl)c[nH]2)n(C)n1`, the cytotoxicity at 10 µM was -7.94%.
The result for `O=C(Nc1cc(C(F)(F)F)c[nH]c1=O)N1CCOCC1` reads -3.03%.
The result for `O=C(O)c1c[nH]c2cc(NS(=O)(=O)c3cc(F)ccc3Cl)ccc12` reads -1.43%.
The figure for `CCn1c(C(=O)N2CCN(CC[S+](C)[O-])CC2)cc2ccccc21` (stereo not given) is -3.49%.
For the compound `O=S1(=O)CCC(N(Cc2nc3ccccc3o2)Cc2cccs2)C1` (stereo not given), the cytotoxicity at 10 µM is -3.08%.
With `CC(NC(=O)CCC(=O)c1cccs1)c1nnc2n1CCC2` (stereo not given), the cytotoxicity at 10 µM is -15.1%.
The figure for `CC(C)(C)c1n[nH]c(C2CN(C(=O)CCc3cccs3)CCO2)n1` (stereo not given) is -10.6%; for `CC(C)c1ccc(OCC(=O)NS(=O)(=O)c2cccnc2)cc1` it is -5.19%; for `O=C(COCC1CC1)Nc1ncn(CC(=O)N2CCCCCC2)n1` it is -11.9%.
The figure for `Cn1cc(C2CCCN2C(=O)COCCc2ccccc2)cn1` (stereo not given) is -2.87%.
The figure for `CCc1cnc(CN(C)C2CCN(CC(=O)Nc3cc(C)on3)C2)o1` (stereo not given) is 0.2%.
Take `Cc1cnn(CCNCC(O)COc2c(Cl)cccc2Cl)c1` (stereo not given): the cytotoxicity at 10 µM was -5.4%.
The figure for `Cn1ccnc1CNCC1CCCN1c1cccnn1` (stereo not given) is -11.3%.
The result for `O=C(c1cnc(-c2ccccn2)s1)N1CCCC(n2cccn2)C1` (stereo not given) reads -11.9%.
The result for `CCn1cc(NC(=O)NCC(C)(C)N2CCc3ccccc3C2)cn1` reads -5.16%; that for `Cc1nc(CN(Cc2ccc3c(c2)OCCO3)C2CCCC2)no1`, -9.19%; that for `CN(C)[C@@H]1CCN(c2ncccn2)[C@H]1Cc1cccnc1`, -3.9%.
For the compound `Cn1cnc2c1C(COCC1CC1)CN(c1ncccn1)C2` (stereo not given), the cytotoxicity at 10 µM came to 7.22%.
Turning to `O=C(CC1CCCC1)N1C[C@H](OCc2ccncc2)[C@H]2OCCC[C@H]21`, the cytotoxicity at 10 µM was found to be 2.75%.
The result for `Cc1ccc(C(=O)N2Cc3c(CN4CCCCC4)nn(C)c3C2)cc1F` reads -4.15%.
The result for `CN1CCN(C(=O)[C@H]2C[C@@H]3CCN(c4ncc(F)cn4)C[C@@H]3O2)CC1` reads -6.69%; that for `O=C(c1ccsc1)N1CCO[C@@H]2CN(Cc3ccccn3)CC[C@@H]2C1`, -123%.
The figure for `CCCS(=O)(=O)N1C[C@@H]2CN(Cc3ccco3)CCO[C@@H]2C1` is -142%; for `Cc1cc(C(=O)N2CCC3(CC2)CC(c2cccnc2)C(=O)N3)no1` (stereo not given) it is -133%.
With `Cc1ccc(CN2CCc3ncnc(C4CCOC4)c3CC2)s1` (stereo not given), the cytotoxicity at 10 µM was -0.827%.
The figure for `CCc1ccc(NC(=O)N2C[C@@H]3C[C@H](C(=O)NC(C)C)[C@H](C2)O3)cc1` is -1.67%.
